An excerpt weighted towards active compounds, which were near 0.94% of everything screened.
GC-A act = GC-A (human) enzyme activation; P16066; HEK293 GC-A cells, cGMP TR-FRET, EC30 ANP; 0% at EC30 ANP, 100% saturating ANP; activation, % at 10 µM; actives 0.14% (n = 370,000); AID 1671463; in the data active means activation above about 40%
GC-B act = GC-B (human) receptor activation; P20594; HEK293-GC-B cells, CNP EC30, cGMP TR-FRET; 0% at EC30 CNP, 100% saturating CNP; activation, % at 10 µM; actives 0.11% (n = 370,000);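 active means activation at 10 µM reaching about 35% in either raw or pattern-adjusted values, limit read from the data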
Target sequence (P20594 whole entry, looked up): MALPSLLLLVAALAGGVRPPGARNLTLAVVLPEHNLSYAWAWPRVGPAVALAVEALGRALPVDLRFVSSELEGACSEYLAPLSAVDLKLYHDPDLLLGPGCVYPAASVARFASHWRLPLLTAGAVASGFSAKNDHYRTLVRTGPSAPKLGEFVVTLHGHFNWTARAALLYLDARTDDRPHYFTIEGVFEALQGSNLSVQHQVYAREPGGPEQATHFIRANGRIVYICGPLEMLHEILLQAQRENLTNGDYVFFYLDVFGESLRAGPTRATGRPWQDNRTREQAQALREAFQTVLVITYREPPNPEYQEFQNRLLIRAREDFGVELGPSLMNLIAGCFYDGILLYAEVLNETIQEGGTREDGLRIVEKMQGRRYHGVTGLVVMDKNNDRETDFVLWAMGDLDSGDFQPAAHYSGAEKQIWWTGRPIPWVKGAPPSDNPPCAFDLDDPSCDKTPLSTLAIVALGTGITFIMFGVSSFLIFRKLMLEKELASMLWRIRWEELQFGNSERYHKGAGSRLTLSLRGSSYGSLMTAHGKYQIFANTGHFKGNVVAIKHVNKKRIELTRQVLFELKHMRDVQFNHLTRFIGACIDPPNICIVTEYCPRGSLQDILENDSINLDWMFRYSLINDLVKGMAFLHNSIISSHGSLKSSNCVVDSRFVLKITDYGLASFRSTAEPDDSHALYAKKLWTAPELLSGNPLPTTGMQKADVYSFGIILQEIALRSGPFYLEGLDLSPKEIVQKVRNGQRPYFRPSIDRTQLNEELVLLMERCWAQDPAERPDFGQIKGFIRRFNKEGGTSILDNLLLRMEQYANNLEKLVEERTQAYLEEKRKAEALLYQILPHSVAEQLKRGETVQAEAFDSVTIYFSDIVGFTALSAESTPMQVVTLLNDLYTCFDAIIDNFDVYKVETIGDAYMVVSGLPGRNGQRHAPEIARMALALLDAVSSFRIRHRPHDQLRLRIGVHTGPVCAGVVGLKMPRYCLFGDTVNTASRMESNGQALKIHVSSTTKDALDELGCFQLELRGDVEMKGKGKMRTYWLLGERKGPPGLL
GalR3 antag = human GalR3 antagonism | inhibition, % at 3 µM | AID 651719 | O60755 | HEK293 GalR3-CNG cAMP membrane potential fluorescence; galR3 body fused to GalR1 C-terminus | actives 0.44% (n = 360,000);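 active means inhibition above the screen-wide average plus 3 SD, cut at about 13% in these data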;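 further: forskolin and galanin both at EC90 stimulate the cells; cAMP rise reported by CNG channel membrane potential dye signal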
Arrestin-AP2 inh = inhibitors of human beta-arrestin and AP2 interaction; FITC-arrestin peptide / GST-AP2 beads, flow cytometry; AP2 beta2 appendage carries R879A mutation; inhibition, % at 10 µM; actives 0.31% (n = 340,000); AID 504490;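 active means inhibition above a set limit, near 3 SD of compounds lacking own fluorescence, cut at about 54% in these data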
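Test system: GST-tagged AP2 beta2-adaptin appendage (R879A) on 4 µm glutathione beads; also added: fluorescein-tagged arrestin peptide at 50 nM final; timing: 12 min plus 1 h, RT; signal: flow cytometry, FL1 (488/535 nm); read-out: percent drop in bead-associated FITC signal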
GalR3 antag conf = GalR3 (human) antagonism, confirmation. actives 59% (n = 1,600). HEK293 GalR3 CNG cAMP biosensor, membrane potential fluorescence; galR3 fused to GalR1 carboxy tail; challenged with forskolin and galanin at EC90. shares compounds with GalR3 antag. inhibition, % at 3 µM. AID 652245;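 active means inhibition above the primary screen's cutoff, the mean inhibition of all screened compounds plus 3 SD, cut at about 13% in these data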
HEK-CNG parental = acts as nonspecific agonist in parental HEK-CNG cells | HEK293-CNG parental cells, cAMP membrane potential fluorescence; normalised: DMSO wells 0%, forskolin wells 100% | shares compounds with GalR3 antag | activation, % at 3 µM | actives 10% (n = 1,600); in the data active means activation above about 1.3%
Hits are given with their value; – = inactive; · = no result given.

SMILES | GC-A act | GC-B act | GalR3 antag | Arrestin-AP2 inh | GalR3 antag conf | HEK-CNG parental
CN(Cc1cccc(F)c1)C(=O)c1ccc(S(=O)(=O)N2CCCCCC2)cc1 | – | – | – | – | · | ·
COc1ccc(CN(C)C(=O)c2ccc(OCC(=O)Nc3cccc(C(F)(F)F)c3)c(OC)c2)cc1 | – | – | 18 | · | 85 | –
CC(Oc1ccc(Cl)cc1Cl)C(=O)Nc1cccc(O)c1 (centres undefined) | – | – | 14 | – | 15 | –
CC(C)(C)N1C(=O)[C@H]2[C@@H](c3ccc(Br)cc3)N3C(=O)N(c4cccc(Br)c4)C(=O)[C@@]3(Cc3ccccc3)[C@H]2C1=O | · | · | · | – | · | ·
CCc1ccc2c(c1)C1(NN=C(c3cccc4ccccc34)S1)C(=O)N2 (centres undefined) | – | – | 23 | – | – | –
CCOC(=O)c1sc(-c2ccc(C)cc2)c(C#N)c1C | – | – | – | – | · | ·
C[C@H](CO)N1C[C@H](C)[C@@H](CN(C)C(=O)CCC(F)(F)F)OCc2cn(nn2)CCCC1=O | – | – | – | · | · | ·
CCCCCCCCN1C(=O)[C@@H](CC(=O)NCC23CC4CC(CC(C4)C2)C3)C[C@@]2(C(=O)OC)C1=C[C@H](C(C)(C)C)O[C@@H]2C | – | – | – | · | · | ·
Cc1ccc(S(=O)(=O)Oc2ccccc2/C=N/O)cc1 | – | – | – | – | · | ·
CNC(=O)[C@H]1O[C@@H](n2cnc3c(NCc4cccc(I)c4)nc(Cl)nc32)[C@H](O)[C@@H]1O | – | – | 51.4 | – | 52.5 | –
COC(=O)[C@]12C[C@H](CC(=O)NCc3ccc(OC)c(OC)c3)C(=O)N(Cc3ccc4c(c3)OCO4)C1=C[C@H](COCc1ccccc1)O[C@@H]2C | – | – | – | · | · | ·
CC(C)(C)S(=O)(=O)N1C[C@@H]2CC(=O)C=C2[C@H]1CCO | – | – | – | · | · | ·
Clc1ccc(C2=NN(c3ccccc3)C(c3ccco3)C2)cc1 (centres undefined) | – | – | – | – | · | ·
O=C(N[C@H](Cc1ccccc1)C(=O)NCC1CCCCC1)[C@H]1O[C@@H](n2ccc(=O)[nH]c2=O)[C@H](O)[C@@H]1O | – | – | – | · | · | ·
COC(=O)[C@]12C[C@H](CC(=O)N3CCN(C(=O)c4ccco4)CC3)C(=O)N(Cc3ccc4c(c3)OCO4)C1=C[C@H](COCc1ccccc1)O[C@@H]2C | – | – | – | · | · | ·
COc1cc(C2NC(=O)NC(C)=C2C(=O)OCc2ccc(C)cc2)cc(OC)c1O (centres undefined) | – | – | 15 | – | 14 | –
Nc1cnn(C2OC(CO)C(O)C2O)c(=O)n1 (centres undefined) | – | – | 21 | – | – | –
COc1cccc(CNC(=O)COC(=O)c2c(C)nn(-c3ccccc3)c2Cl)c1 | – | – | – | – | · | ·
O=C(NCc1cccc(Cl)c1)c1cc(COc2ccc3ncccc3c2)on1 | – | – | – | – | · | ·
O=C(c1ccc(N2CCCCC2)c([N+](=O)[O-])c1)N1CCN(S(=O)(=O)c2ccccc2)CC1 | – | – | – | – | · | ·
O=C(/C=C/c1ccc2c(c1)OCO2)NCCS(=O)(=O)N1CCN(c2ccccc2)CC1 | – | – | – | · | · | ·
CCOC(=O)C1CSCCS(=O)(=O)N1Cc1cc(F)ccc1Br (centres undefined) | – | – | – | · | · | ·
CNc1nc2c(N)ncnc2n1[C@H]1O[C@@H](CO)[C@H](O)[C@@H]1O | – | – | 26 | – | 40 | –
O=C(NNC(=S)NC(=O)c1ccccc1[N+](=O)[O-])c1ccccc1O | – | – | 31 | – | – | –
O=C(O)c1nn(CCSc2ccccc2F)c(=O)c2ccccc12 | – | – | 26.6 | – | – | –
SMILES | GC-A act | GC-B act | GalR3 antag | Arrestin-AP2 inh | GalR3 antag conf | HEK-CNG parental
COc1ccc(NS(=O)(=O)c2ccc(NC(C)=O)cc2)c(OC)c1 | – | – | – | – | · | ·
CC1CCN(C(=O)c2ncn3c2C(=O)NC[C@H]3C)CC1 | – | – | – | · | · | ·
CCCCCCCCCn1c2c(c(=N)c3c1CCC3)CCC2 | · | · | · | – | · | ·
CN(C)S(=O)(=O)c1cccc(-c2cn3cccnc3n2)c1 | – | – | · | – | – | –
O=C(CN1CCN(Cc2ccccc2F)C1=O)NC1CCCC1 | – | – | 13 | – | – | –
CCC(NC(=O)Nc1nnc(C(F)(F)F)s1)(C(F)(F)F)C(F)(F)F | – | – | 58 | – | 84 | –
COc1ccc(OC)c(CCNC(=O)C(C)n2nc(C)c3c(C)n(-c4ccc(C)cc4)nc3c2=O)c1 (centres undefined) | – | – | 50.0 | – | 91.3 | –
NCCCC[C@H](NC(=O)C1CCNCC1)c1nnc([C@@H](N)Cc2ccc(O)cc2)o1 | – | – | · | – | – | –
Cc1cc(C)c(C#N)c(SCc2[nH]nc3c2C(c2ccc(F)cc2)C(C#N)=C(N)O3)n1 (centres undefined) | – | – | 18 | – | 39 | 4.4
COc1ccc(NC(=O)c2ccc(-c3c(C)noc3C)c3ccoc23)cn1 | – | – | 44 | · | – | –
Cc1cc(Cl)c(S(N)(=O)=O)cc1OCC(=O)NC1CCCCC1 | – | – | – | – | · | ·
CCOC(=O)CCCCC(=O)c1[nH]c(=O)[nH]c1CSc1nnc2c3ccccc3n(C(C)C)c2n1 | – | – | 31.4 | – | 17.6 | –
O=c1cc(-c2ccccc2)nc(SCCOc2ccccc2Cl)[nH]1 | – | – | 13 | – | – | –
CC(C)(C)n1nc2c(c1NC(=O)c1ccccc1)CS(=O)(=O)C2 | – | – | – | – | · | ·
CCOC(=O)[C@]12CCCC3=C1N(CCC3)C(=O)[C@@H](CC(=O)NCCCOC)C2 | – | – | · | · | · | ·
COc1cccc(-n2c(C)c(C(C)=O)c(C(C)=O)c2C)c1 | – | – | 15 | – | – | –
N#CC1=C(N)Oc2n[nH]c(-c3ccccc3)c2C1c1cccc(OC(=O)N2CCOCC2)c1 (centres undefined) | – | – | 28.2 | – | – | –
COCC1CCCCN1C(=O)c1cc(COc2ccc3ncccc3c2)on1 (centres undefined) | – | – | 25 | – | 93 | –
CCN1CCN(S(=O)(=O)c2cc(OCC(=O)NC3CCCCC3)c(C)cc2Cl)CC1 | – | – | 25 | – | 55 | –
COc1ccc(CCNc2ncnc3sccc23)cc1OC | – | – | 73.0 | – | 129.1 | –
O=[N+]([O-])c1ccc(N=Nc2c(Cl)cc(O)cc2Cl)cc1 | – | – | 35 | – | 31 | 3.9
Cc1cc(/C=N/n2c(COc3ccccc3)nc3ccccc3c2=O)c(O)c([N+](=O)[O-])c1 | – | – | 31.2 | – | 43.7 | –
O=C(Nc1ccccc1O)C(c1ccccc1)c1ccccc1 | – | – | 54.6 | – | 91.9 | –
Cc1nc(C)n(CCNS(=O)(=O)c2ccc(C)c(C)c2)n1 | – | – | 18 | – | – | –
CCN=C1S/C(=C/c2cc(C)n(-c3ccc(Cl)cc3F)c2C)C(=O)N1CC | – | – | · | · | · | ·
Cc1cccc(-c2nc3ccccc3c(=O)n2NC(=O)/C=C/c2ccc([N+](=O)[O-])cc2)c1 | – | – | 44.6 | – | 33.9 | –
O=C(COc1ccc(Br)cc1Br)NC1CCCC1 | – | – | 42 | – | 73 | –
